High-throughput results deposited in PubChem by several laboratories.
Shown are actives, neighbours in structure and some others; about 2.3% of the full set was active somewhere.
Glyco luc inh – N-linked glycosylation inhibition | D54 ERlucT glycosylation luciferase reporter, 24 h; percent of 100 nM tunicamycin response | 0.23% of 360,000 active | reporter increase, % at 12.5 µM;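 active = mean luciferase reporter signal, scaled so untreated is 0 and the glycosylation-blocking control 100, at or above a set limit in every replicate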;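 note: luciferase carries N-glycosylation sites so blocking glycosylation raises the light; 0% = median of neutral control wells and 100% = median of 100 nM tunicamycin wells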
Env fusion inh – HIV envelope-mediated fusion inhibition; HeLa-JRFL Env/CEM21 cell fusion, luciferase; inhibition, % at 12.3 µM; 1.1% of 360,000 active;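 active = mean replicate inhibition score of at least 50 and every replicate individually at or above 50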;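 note: 0% = plate neutral controls and 100% = maraviroc near 300 nM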
PAX8 reporter – inhibitors of PAX8 transcriptional activity in RMG-I cells. 1.2% of 360,000 active. inhibition, % at 12.6 µM. RMG-I TPO-luciferase reporter, SteadyGlo, 24 h. AID 652154;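 active = mean replicate inhibition at least 60% with every replicate also reaching 60%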;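 note: luciferase light reporting Pax8 driven TPO promoter activity; plate controls were median of neutral control wells for no effect and mitoxantrone controls for full effect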
PfHsp90 yeast 2 – inhibits growth of yeast expressing Plasmodium falciparum Hsp90; S. cerevisiae expressing PfHsp90, BacTiter-Glo ATP, 48 h; yeast lacking PDR1 and PDR3 efflux regulators; inhibition, % at 9.4 µM; 0.32% of 310,000 active; AID 504621;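 active = every replicate shows inhibition above about 80%, whatever the replicate mean, limit read from the data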;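 note: 0% = DMSO neutral controls and 100% = 20 µM radicicol positive controls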
Arr AP2 block – human beta-arrestin and AP2 interaction inhibition. FITC-arrestin peptide / GST-AP2 beads, flow cytometry; AP2 beta2 appendage carries R879A mutation. inhibition, % at 10 µM. 0.31% of 340,000 active. AID 504490;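 active = inhibition above a set limit, near 3 SD of compounds lacking own fluorescence, cut at about 54% in these data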;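 note: plate controls were DMSO wells for no effect and 5 µM unlabelled arrestin peptide for full effect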
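Assay system: GST-AP2 R879A bound to glutathione beads, E. coli-expressed; Medium: PBS with 0.05% Tween 20 and 0.1% BSA; Also added: fluorescein-tagged arrestin peptide at 50 nM final; Timing: 12 min plus 1 h, RT; Measured by: flow cytometry, FL1 (488/535 nm); Evaluation: percent drop in bead-associated FITC signal.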
Rtt109 HAT inh – C. albicans Rtt109 histone acetyltransferase inhibition | AID 540336 | purified Rtt109/Vps75, ThioGlo CoA-SH fluorescence, 4 h | Q5AAJ8 | 0.16% of 330,000 active | inhibition, % at 34.9 µM;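 active = inhibition of at least 50% in every replicate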
Arr AP2 CP1 – blocks beta-arrestin peptide binding to human AP2; shares compounds with Arr AP2 block; GST-AP2 beads, FITC arrestin peptide binding, flow cytometry; GST-fused beta2-adaptin appendage, R879A mutant; inhibition, % at 10 µM; 2% of 1,300 active;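 active = inhibition above a set limit, roughly 3 SD of non-fluorescent compound noise, cut at about 38% in these data; inactive = inhibition at or below that limit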;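 note: loss of bead fluorescence from 50 nM FITC arrestin peptide bound to appendage; 0% = negative control wells and 100% = excess unlabelled arrestin peptide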
Target sequence (P63010 whole entry, looked up, the tested form may be a part, one chain of several): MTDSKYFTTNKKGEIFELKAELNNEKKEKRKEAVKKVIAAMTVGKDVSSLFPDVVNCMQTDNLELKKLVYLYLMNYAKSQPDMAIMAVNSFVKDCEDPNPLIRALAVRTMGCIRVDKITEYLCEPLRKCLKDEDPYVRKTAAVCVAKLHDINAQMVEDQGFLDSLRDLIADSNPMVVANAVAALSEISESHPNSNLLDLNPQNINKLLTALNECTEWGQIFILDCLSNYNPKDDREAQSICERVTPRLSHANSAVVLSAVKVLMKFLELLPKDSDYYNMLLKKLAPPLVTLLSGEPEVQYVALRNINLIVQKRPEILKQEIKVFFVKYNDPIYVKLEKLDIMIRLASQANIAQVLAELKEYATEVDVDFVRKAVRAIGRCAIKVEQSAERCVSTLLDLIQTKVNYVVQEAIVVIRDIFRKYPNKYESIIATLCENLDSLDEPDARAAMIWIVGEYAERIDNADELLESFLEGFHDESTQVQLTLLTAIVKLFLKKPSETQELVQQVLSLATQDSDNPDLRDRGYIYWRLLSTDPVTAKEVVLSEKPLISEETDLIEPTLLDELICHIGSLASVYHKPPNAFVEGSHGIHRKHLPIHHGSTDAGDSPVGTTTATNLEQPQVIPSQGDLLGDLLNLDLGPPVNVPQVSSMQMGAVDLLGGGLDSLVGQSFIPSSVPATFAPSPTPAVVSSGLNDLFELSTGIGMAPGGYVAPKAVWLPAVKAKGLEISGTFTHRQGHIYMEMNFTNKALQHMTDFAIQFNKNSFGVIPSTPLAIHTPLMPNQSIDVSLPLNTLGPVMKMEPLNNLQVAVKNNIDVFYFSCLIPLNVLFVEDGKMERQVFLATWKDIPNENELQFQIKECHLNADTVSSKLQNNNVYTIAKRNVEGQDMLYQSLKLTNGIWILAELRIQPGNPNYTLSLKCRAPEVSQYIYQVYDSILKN
GST GSH counter – counter-screen for beta-arrestin AP2 inhibitors: GST-GSH bead binding; shares compounds with Arr AP2 block; GST-fluorescein binding to GSH beads, fluorescence; inhibition, % at 10 µM; 2% of 1,300 active; AID 588338;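 active = inhibition above 50%, about 3 SD of the inhibition seen with non-fluorescent compounds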;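 note: fluorescein maleimide labelled GST captured on 4 micron glutathione beads; higher means more loss of bead fluorescence from quenching or blocked binding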
Starred values were filed as active, the others as inactive; / = no result given; [ ] = remark or other dose.

SMILES	Glyco luc inh	Env fusion inh	PAX8 reporter	PfHsp90 yeast 2	Arr AP2 block	Rtt109 HAT inh	Arr AP2 CP1	GST GSH counter
COc1ccc(Nc2nc3cc(C)ccc3cc2C#N)c(OC)c1	19	2	-8	-5	91*	-3	12	75*
COc1cc2nc(NC(=O)c3ccccc3)[nH]c(=O)c2cc1OC	3	-38	7	-8	-7	12	/	/
Cc1cc(C)c(NC(=O)CC(=O)c2ccccc2)c(Cl)c1	0	-12	-21	-2	-12	-10	11	-5
COc1ccc(NC(=O)Nc2cc3oc4ccccc4c3cc2OC)cc1	-2	-6	1	17	1	-3	-11	1
COCC(=O)N1[C@H](CO)[C@H](c2ccccc2)C12CN(C(=O)Cc1ccccn1)C2	/	/	-12	/	/	/	/	/
O=C(C1CC1)N1CCCCN2[C@H](CO)[C@@H](c3ccc(C#CC4CC4)cc3)[C@@H]2C1	/	/	-14	/	/	/	/	/
CC(=O)Nc1cccc(-c2csc(NCc3ccccc3)n2)c1	-2	-2	-19	-2	39	-12	/	/
O=C(C[C@H]1C[C@H]2c3cc(NC(=O)c4cccnc4)ccc3O[C@H]2[C@H](CO)O1)NCC1CC1	/	5[16.7 µM]	-27	/	/	/	/	/
C[C@@H]1CN([C@H](C)CO)C(=O)c2cc(NS(=O)(=O)c3ccccc3)ccc2O[C@@H]1CN(C)S(=O)(=O)c1ccc(Cl)cc1	/	-33[16.7 µM]	6	/	/	/	/	/
Cc1cc(-c2ccc(C(C)C)c(S(=O)(=O)N3CCC(C)CC3)c2)on1	-3	28	23	8	58*	6	7	-7
Cc1noc(C)c1NC(=O)Nc1ccc2c(c1)C(=O)N([C@H](C)CO)C[C@H](C)[C@@H](CN(C)Cc1ccc(C(=O)O)cc1)OCCCC[C@@H](C)O2	/	-11[16.7 µM]	-4	/	/	/	/	/
COc1cccc(NC(=O)COc2ncnc3sc(C)c(C)c23)c1	0	/	/	5	7	1	/	/
CCN1C(=O)[C@@H]2[C@@H]3CN(S(=O)(=O)c4ccc(C)cc4)[C@@H](c4cccc5ccccc45)[C@@H]3C(=O)C[C@@H]2C1=O	-3	-27	-9	/	/	/	/	/
C[C@@H]1CN([C@@H](C)CO)C(=O)c2cc(N(C)C)ccc2O[C@@H](C)CCCCO[C@@H]1CN(C)C(=O)Nc1ccc2c(c1)OCO2	/	25[16.7 µM]	7	/	/	/	/	/
COc1ccc(Cl)cc1NC(=O)Nc1cc(C)on1	0	13	1	4	5	4	/	/
CN(C)CC#Cc1ccc([C@@H]2[C@@H](CO)N3CCCCN(C(=O)C4CCCC4)C[C@@H]23)cc1	/	/	-3	/	/	/	/	/
CCC(C)NC(=O)CCn1ccc2cc(S(=O)(=O)N3CCCC3)ccc21 (stereo not drawn)	-1	10	-2	-4	9	5	/	/
CC1Cc2ccccc2N1C(=O)C(C)n1cc(C(F)(F)F)cc(Cl)c1=O (stereo not drawn)	0	/	-2	10	69*	32	-8	-8
C[C@H]1CN([C@@H](C)CO)C(=O)c2cc(-c3ccc(C#N)cc3)cnc2O[C@@H]1CN(C)C(=O)Nc1ccc(C(F)(F)F)cc1	/	/	13	/	/	/	/	/
O=C(Nc1cc(C(F)(F)F)ccc1N1CCOCC1)C1=COCCO1	1	0	16	-2	55*	5	1	-6
CC(C)NC(=O)Nc1ccc2c(c1)C(=O)N([C@H](C)CO)C[C@H](C)[C@@H](CN(C)C(=O)Nc1ccccc1)OCCCC[C@H](C)O2	/	-32[16.7 µM]	-7	/	/	/	/	/
Cc1ccc(N2C(=N)/C(=C3/Nc4ccccc4S3)C(c3ccccc3)C2=O)cc1 (stereo not drawn)	3	13	25	-5	56*	-9	1	-3
CCOc1ccccc1NC(=O)c1ccc(F)c(S(=O)(=O)N2CCC3(CC2)OCCO3)c1	2	4	/	4	61*	5	-21	-6
CC(CC(=O)N(CCC1=CCCCC1)c1c(N)n(Cc2ccccc2)c(=O)[nH]c1=O)c1ccccc1 (stereo not drawn)	6	-21	0	-12	68*	3	0	-3
COCC(=O)N(C)C[C@H]1Oc2cc(C#CCC(C)C)ccc2S(=O)(=O)N([C@H](C)CO)C[C@@H]1C	/	-27[16.7 µM]	/	/	/	/	/	/
SMILES	Glyco luc inh	Env fusion inh	PAX8 reporter	PfHsp90 yeast 2	Arr AP2 block	Rtt109 HAT inh	Arr AP2 CP1	GST GSH counter
COc1ccc(Cl)cc1C(=O)Nc1ccccc1N1CCN(C(=O)C(C)C)CC1	1	13	24	/	-17	12	/	/
C[C@H](CO)N1C[C@H](C)[C@@H](CN(C)Cc2ccc3c(c2)OCO3)Oc2cc(C#CCN(C)C)ccc2S1(=O)=O	/	-28[16.7 µM]	/	/	/	/	/	/
CCS(=O)(=O)N[C@@H]1CC[C@H](CC(=O)NCc2ccc(Cl)cc2)O[C@@H]1CO	/	4[16.7 µM]	9	/	/	/	/	/
COc1ccccc1CN1CC(C(=O)NCc2cc(F)cc(C(F)(F)F)c2)CCC1=O (stereo not drawn)	1	5	5	-61	-1	14	6	0
CCOC(=O)C1CCN(c2cc3c(cc2NC(=O)c2cc(OC)ccc2Br)n(C)c(=O)n3C)CC1	1	9	-11	-6	-2	-4	-4	-7
COc1ccc(NS(=O)(=O)c2ccc(Br)cc2)cn1	-3	-1	8	-75	57*	-7	-2	-4
O=c1oc(-c2cccc(Cl)c2)nc2c1cnn2-c1ccccc1	1	-17	/	-24	34	28	/	/
O=C(Cc1cccc2ccccc12)NCC(=O)N1CCN(Cc2cccc(C(F)(F)F)c2)CC1	-3	/	31	/	-1	-2	/	/
CC1CN(S(=O)(=O)c2ccc(CN3C(=O)c4cccnc4C3=O)cc2)c2ccccc2O1 (stereo not drawn)	1	-11	3	-7	59*	8	-3	-5
CCCCc1c(C)c(C#N)c2nc3ccccc3n2c1NCCN(C)C	0	-4	20	18	3	-4	/	/
C[C@@H]1CN([C@H](C)CO)C(=O)c2cc(-c3ccncc3)cnc2O[C@H]1CN(C)C(=O)C1CCC1	/	-5[16.7 µM]	/	/	/	/	/	/
N[C@H]1CC[C@@H](CCn2cc(-c3ccccn3)nn2)O[C@H]1CO	/	-17[16.7 µM]	-23	/	/	/	/	/
CCN(CC(=O)Nc1c(F)cccc1F)C(=O)CCNS(=O)(=O)c1ccc(C)c(C)c1	-2	8	9	-21	58*	1	-4	0
O=C(Nc1ccc(NC(=O)c2cccs2)c(Cl)c1)c1cccs1	-3	-37	-63	10	55*	19	-6	-1
O=C(OCc1ccc(F)cc1)c1ccc2c(c1)-c1ccccc1C2=O	-3	/	/	-23	94*	-10	0	-3
O=C(N/N=C/c1cccc([N+](=O)[O-])c1)c1cc2ccccc2o1	-3	-3	-2	18	107*	1	2	-1
CC(=O)N1[C@@H](CO)[C@@H]2c3ccccc3N(C(=O)c3ccccc3)C[C@@H]21	/	/	-7	/	/	/	/	/
